Calls of active or inactive are those of the source. The rule behind the calls is not given here.
What was measured:
[1] = Plasma concentration in mouse at 10 mg/kg, po after 6 hrs; type: ADME, organism-based
Method in brief: (§1)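 Mice dosed orally at 10 mg/kg, with n = 3 animals per time point. Plasma concentration was followed over time, with sampling to at least 6 h.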

[2] = Half life in mouse liver microsomes; type: ADME, Microsome
[3] = Half life in mouse plasma; type: ADME, cell-free
[4] = Plasma concentration in mouse at 10 mg/kg, po after 1 hr; type: ADME, organism-based; method in brief: as §1
[5] = Kinetic solubility in neutral buffer; type: physicochemical
Method in brief: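 Kinetic solubility measured in aqueous buffer at pH 7.4.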

[6] = molecular target: T1, DNA topoisomerase 2-alpha (Homo sapiens, UniProt P11388); assay: Poison activity at human topo2alpha assessed as induction of accumulation of topo-2/DNA cleavage complex formation at 200 uM using […] plasmid incubated for 6 mins by SYBR safe DNA stain based cleavage complex formation assay
Method in brief: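 Test compound at 200 μM was incubated with 1 U topoisomerase II and 500 ng […] plasmid for 6 min at 37 °C, with 1% DMSO final; vehicle and no-enzyme lanes served as controls. Products were run on a 1% agarose gel with SYBR Safe stain. The band intensity of linear DNA (form III) was quantified and normalized.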

[7] = molecular target: T1, DNA topoisomerase 2-alpha; assay: Inhibition of human topo2alpha by plasmid relaxation assay

T1 sequence (P11388 whole entry): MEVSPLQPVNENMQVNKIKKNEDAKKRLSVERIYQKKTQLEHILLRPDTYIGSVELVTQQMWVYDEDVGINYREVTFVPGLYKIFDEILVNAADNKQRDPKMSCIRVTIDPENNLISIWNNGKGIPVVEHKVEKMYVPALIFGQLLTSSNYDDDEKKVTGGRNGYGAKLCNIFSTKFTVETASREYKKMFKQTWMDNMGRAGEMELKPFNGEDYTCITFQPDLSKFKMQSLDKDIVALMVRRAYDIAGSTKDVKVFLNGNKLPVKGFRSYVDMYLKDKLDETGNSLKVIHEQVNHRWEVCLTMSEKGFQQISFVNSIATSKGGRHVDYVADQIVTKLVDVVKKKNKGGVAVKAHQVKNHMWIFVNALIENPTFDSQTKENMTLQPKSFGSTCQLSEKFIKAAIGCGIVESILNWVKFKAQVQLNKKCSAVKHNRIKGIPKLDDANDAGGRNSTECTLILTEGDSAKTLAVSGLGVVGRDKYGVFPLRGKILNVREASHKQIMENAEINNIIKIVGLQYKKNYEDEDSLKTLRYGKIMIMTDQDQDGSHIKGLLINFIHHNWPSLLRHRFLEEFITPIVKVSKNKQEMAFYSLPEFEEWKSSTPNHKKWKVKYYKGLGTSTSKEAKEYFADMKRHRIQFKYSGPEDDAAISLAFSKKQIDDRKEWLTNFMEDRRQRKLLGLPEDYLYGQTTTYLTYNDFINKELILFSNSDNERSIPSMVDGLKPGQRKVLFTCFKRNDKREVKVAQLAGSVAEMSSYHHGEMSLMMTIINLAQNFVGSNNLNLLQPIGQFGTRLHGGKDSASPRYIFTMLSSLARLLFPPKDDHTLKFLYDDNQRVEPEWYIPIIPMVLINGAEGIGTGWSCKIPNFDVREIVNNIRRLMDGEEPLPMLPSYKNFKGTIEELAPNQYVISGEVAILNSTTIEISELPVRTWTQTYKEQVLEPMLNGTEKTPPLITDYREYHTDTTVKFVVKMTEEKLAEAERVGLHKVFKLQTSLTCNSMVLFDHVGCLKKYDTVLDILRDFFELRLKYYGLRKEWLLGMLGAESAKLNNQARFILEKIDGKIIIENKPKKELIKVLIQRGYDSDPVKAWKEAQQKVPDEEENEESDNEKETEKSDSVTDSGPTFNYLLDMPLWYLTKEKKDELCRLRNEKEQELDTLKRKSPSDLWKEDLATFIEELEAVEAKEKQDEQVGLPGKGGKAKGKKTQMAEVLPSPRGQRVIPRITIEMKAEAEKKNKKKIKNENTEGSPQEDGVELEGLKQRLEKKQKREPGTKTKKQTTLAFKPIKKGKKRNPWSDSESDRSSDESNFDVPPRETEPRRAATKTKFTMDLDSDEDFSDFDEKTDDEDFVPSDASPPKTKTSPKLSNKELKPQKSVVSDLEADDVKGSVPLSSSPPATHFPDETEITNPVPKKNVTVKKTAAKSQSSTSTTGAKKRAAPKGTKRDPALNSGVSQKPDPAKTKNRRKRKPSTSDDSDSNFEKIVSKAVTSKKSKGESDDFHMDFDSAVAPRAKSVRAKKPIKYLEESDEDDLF

Structure (SMILES)	concentration at 6 h [1]	half-life [2]	half-life [3]	concentration at 1 h [4]	Kinetic_solubility [5]	Activity [6]	IC50 [7]
O=C(Nc1cccc(OC(F)(F)F)c1)c1c(O)n(-c2ccccc2)c(=S)n(-c2ccccc2)c1=O	400 ng/mL	> 1 h	> 2 h	400 ng/mL	224 µM	Active	
O=C1NC(=S)NC(=O)C1C(=O)Nc1ccccc1 [MERBARONE]							40 µM
COc1cccc(CCNC(=O)c2c(O)n(-c3ccccc3)c(=S)n(-c3ccccc3)c2=O)c1		> 1 h	> 2 h				
CC(C)Oc1cccc(NC(=O)c2c(O)n(-c3ccccc3)c(=S)n(-c3ccccc3)c2=O)c1		> 1 h	> 2 h				
CC(F)(F)c1cccc(NC(=O)c2c(O)n(-c3ccccc3)c(=S)n(-c3ccccc3)c2=O)c1		> 1 h	> 2 h				
O=C(Nc1cccc(C(F)F)c1)c1c(O)n(-c2ccccc2)c(=S)n(-c2ccccc2)c1=O		> 1 h	> 2 h		238 µM	Active	
O=C(Nc1cccc(OC(F)F)c1)c1c(O)n(-c2ccccc2)c(=S)n(-c2ccccc2)c1=O		> 1 h	> 2 h		208 µM	Active	

— ChEMBL document CHEMBL4342496, “Design, Synthesis, Dynamic Docking, Biochemical Characterization, and in Vivo Pharmacokinetics Studies of Novel Topoisomerase II Poisons with Promising Antiproliferative Activity” (J Med Chem, 2020)
